What was measured:
Assay type in all cases: functional
[1] = system: Puccinia graminis f. tritici; assay: Antifungal activity against Puccinia graminis f. tritici assessed as inhibition of wheat stem rust disease on wheat cultivar Yuma at 100 ppm measured 24 hr post fungal inoculation relative to untreated control
Outline: (§1)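 Whole-plant protectant test: pure compounds in acetone, serially diluted in acetone to 6.25, 25 or 100 ppm and applied to plants.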

Phytophthora infestans [2] = assay: Antifungal activity against Phytophthora infestans assessed as inhibition of late tomato blight disease on tomato cultivar Rutgers plants at 6.25 ppm measured 24 hr post fungal inoculation relative to untreated control; outline: as §1
Phytophthora infestans [3] = assay: Antifungal activity against Phytophthora infestans assessed as inhibition of late tomato blight disease on tomato cultivar Rutgers plants at 100 ppm measured 96 hr post fungal inoculation relative to untreated control; outline: as §1
[4] = system: Puccinia graminis f. tritici; assay: Antifungal activity against Puccinia graminis f. tritici assessed as inhibition of wheat stem rust disease on wheat cultivar Yuma at 6.25 ppm measured 24 hr post fungal inoculation relative to untreated control; outline: as §1
Zymoseptoria tritici [5] = assay: Antifungal activity against Zymoseptoria tritici assessed as inhibition of wheat leaf spot disease on wheat cultivar Yuma at 100 ppm measured 24 hr post fungal inoculation relative to untreated control; outline: as §1
Parastagonospora nodorum [6] = assay: Antifungal activity against Phaeosphaeria nodorum assessed as inhibition of glume blotch disease on wheat cultivar Yuma plants at 100 ppm measured 24 hr post fungal inoculation relative to untreated control; outline: as §1
Phytophthora infestans [7] = assay: Antifungal activity against Phytophthora infestans assessed as inhibition of late tomato blight disease on tomato cultivar Rutgers plants at 100 ppm measured 24 hr post fungal inoculation relative to untreated control; outline: as §1
Zymoseptoria tritici [8] = assay: Antifungal activity against Zymoseptoria tritici assessed as inhibition of wheat leaf spot disease on wheat cultivar Yuma at 25 ppm measured 24 hr post fungal inoculation relative to untreated control; outline: as §1
Plasmopara viticola [9] = assay: Antifungal activity against Plasmopara viticola assessed as inhibition of grape downy mildew disease on vines cultivar Carignane plants at 25 ppm measured 24 hr post fungal inoculation relative to untreated control; outline: as §1
[10] = system: Puccinia graminis f. tritici; assay: Antifungal activity against Puccinia graminis f. tritici assessed as inhibition of wheat stem rust disease on wheat cultivar Yuma at 6.25 ppm measured 96 hr post fungal inoculation relative to untreated control; outline: as §1
Phytophthora infestans [11] = assay: Antifungal activity against Phytophthora infestans assessed as inhibition of late tomato blight disease on tomato cultivar Rutgers plants at 6.25 ppm measured 96 hr post fungal inoculation relative to untreated control; outline: as §1
[12] = system: Puccinia graminis f. tritici; assay: Antifungal activity against Puccinia graminis f. tritici assessed as inhibition of wheat stem rust disease on wheat cultivar Yuma at 25 ppm measured 96 hr post fungal inoculation relative to untreated control; outline: as §1
Plasmopara viticola [13] = assay: Antifungal activity against Plasmopara viticola assessed as inhibition of grape downy mildew disease on vines cultivar Carignane plants at 100 ppm measured 96 hr post fungal inoculation relative to untreated control; outline: as §1
[14] = system: Puccinia graminis f. tritici; assay: Antifungal activity against Puccinia graminis f. tritici assessed as inhibition of wheat stem rust disease on wheat cultivar Yuma at 100 ppm measured 96 hr post fungal inoculation relative to untreated control; outline: as §1
Plasmopara viticola [15] = assay: Antifungal activity against Plasmopara viticola assessed as inhibition of grape downy mildew disease on vines cultivar Carignane plants at 25 ppm measured 96 hr post fungal inoculation relative to untreated control; outline: as §1
Zymoseptoria tritici [16] = assay: Antifungal activity against Zymoseptoria tritici assessed as inhibition of wheat leaf spot disease on wheat cultivar Yuma at 6.25 ppm measured 24 hr post fungal inoculation relative to untreated control; outline: as §1
Plasmopara viticola [17] = assay: Antifungal activity against Plasmopara viticola assessed as inhibition of grape downy mildew disease on vines cultivar Carignane plants at 6.25 ppm measured 24 hr post fungal inoculation relative to untreated control; outline: as §1
[18] = system: Puccinia graminis f. tritici; assay: Antifungal activity against Puccinia graminis f. tritici assessed as inhibition of wheat stem rust disease on wheat cultivar Yuma at 25 ppm measured 24 hr post fungal inoculation relative to untreated control; outline: as §1
Plasmopara viticola [19] = assay: Antifungal activity against Plasmopara viticola assessed as inhibition of grape downy mildew disease on vines cultivar Carignane plants at 100 ppm measured 24 hr post fungal inoculation relative to untreated control; outline: as §1
Phytophthora infestans [20] = assay: Antifungal activity against Phytophthora infestans assessed as inhibition of late tomato blight disease on tomato cultivar Rutgers plants at 25 ppm measured 96 hr post fungal inoculation relative to untreated control; outline: as §1
Parastagonospora nodorum [21] = assay: Antifungal activity against Phaeosphaeria nodorum assessed as inhibition of glume blotch disease on wheat cultivar Yuma plants at 6.25 ppm measured 24 hr post fungal inoculation relative to untreated control; outline: as §1
Parastagonospora nodorum [22] = assay: Antifungal activity against Phaeosphaeria nodorum assessed as inhibition of glume blotch disease on wheat cultivar Yuma plants at 25 ppm measured 24 hr post fungal inoculation relative to untreated control; outline: as §1
Phytophthora infestans [23] = assay: Antifungal activity against Phytophthora infestans assessed as inhibition of late tomato blight disease on tomato cultivar Rutgers plants at 25 ppm measured 24 hr post fungal inoculation relative to untreated control; outline: as §1
Plasmopara viticola [24] = assay: Antifungal activity against Plasmopara viticola assessed as inhibition of grape downy mildew disease on vines cultivar Carignane plants at 6.25 ppm measured 96 hr post fungal inoculation relative to untreated control; outline: as §1

Structure (SMILES): C=C1[C@@H](C)C[C@@H](OC(=O)/C=C/c2ccccc2)[C@]2(C)[C@@H]3C(=CC[C@@H]12)[C@@H](OC)O[C@H]3OC
- inhibition at 100 ppm [1]: 71%
- inhibition at 6.25 ppm (Phytophthora infestans [2]): 47%
- inhibition at 100 ppm (Phytophthora infestans [3]): 14%
- inhibition at 6.25 ppm [4]: 4%
- inhibition at 100 ppm (Zymoseptoria tritici [5]): 0%
- inhibition at 100 ppm (Parastagonospora nodorum [6]): 20%
- inhibition at 100 ppm (Phytophthora infestans [7]): 99%
- inhibition at 25 ppm (Zymoseptoria tritici [8]): 0%
- inhibition at 25 ppm (Plasmopara viticola [9]): 61%
- inhibition at 6.25 ppm [10]: 0%
- inhibition at 6.25 ppm (Phytophthora infestans [11]): 0%
- inhibition at 25 ppm [12]: 0%
- inhibition at 100 ppm (Plasmopara viticola [13]): 57%
- inhibition at 100 ppm [14]: 19%
- inhibition at 25 ppm (Plasmopara viticola [15]): 23%
- inhibition at 6.25 ppm (Zymoseptoria tritici [16]): 0%
- inhibition at 6.25 ppm (Plasmopara viticola [17]): 7%
- inhibition at 25 ppm [18]: 4%
- inhibition at 100 ppm (Plasmopara viticola [19]): 74%
- inhibition at 25 ppm (Phytophthora infestans [20]): 6%
- inhibition at 6.25 ppm (Parastagonospora nodorum [21]): 0%
- inhibition at 25 ppm (Parastagonospora nodorum [22]): 0%
- inhibition at 25 ppm (Phytophthora infestans [23]): 78%
- inhibition at 6.25 ppm (Plasmopara viticola [24]): 0%

Structure (SMILES): C=C1[C@@H]2[C@H](O)C=C(C=O)[C@H](C=O)[C@@]2(C)[C@H](OC(=O)/C=C/c2ccccc2)C[C@@H]1C
- inhibition at 100 ppm [1]: 77%
- inhibition at 6.25 ppm (Phytophthora infestans [2]): 72%
- inhibition at 100 ppm (Phytophthora infestans [3]): 3%
- inhibition at 6.25 ppm [4]: 0%
- inhibition at 100 ppm (Zymoseptoria tritici [5]): 0%
- inhibition at 100 ppm (Parastagonospora nodorum [6]): 73%
- inhibition at 100 ppm (Phytophthora infestans [7]): 100%
- inhibition at 25 ppm (Zymoseptoria tritici [8]): 0%
- inhibition at 25 ppm (Plasmopara viticola [9]): 28%
- inhibition at 6.25 ppm [10]: 0%
- inhibition at 6.25 ppm (Phytophthora infestans [11]): 0%
- inhibition at 25 ppm [12]: 4%
- inhibition at 100 ppm (Plasmopara viticola [13]): 86%
- inhibition at 100 ppm [14]: 61%
- inhibition at 25 ppm (Plasmopara viticola [15]): 0%
- inhibition at 6.25 ppm (Zymoseptoria tritici [16]): 0%
- inhibition at 6.25 ppm (Plasmopara viticola [17]): 0%
- inhibition at 25 ppm [18]: 8%
- inhibition at 100 ppm (Plasmopara viticola [19]): 76%
- inhibition at 25 ppm (Phytophthora infestans [20]): 7%
- inhibition at 6.25 ppm (Parastagonospora nodorum [21]): 0%
- inhibition at 25 ppm (Parastagonospora nodorum [22]): 0%
- inhibition at 25 ppm (Phytophthora infestans [23]): 82%
- inhibition at 6.25 ppm (Plasmopara viticola [24]): 0%

Structure (SMILES): C=C1[C@@H](C)C[C@@H](OC(=O)/C=C/c2ccccc2)[C@@]2(C)[C@H]1CC=C(CO)[C@@H]2CO
- inhibition at 100 ppm [1]: 0%
- inhibition at 6.25 ppm (Phytophthora infestans [2]): -6%
- inhibition at 6.25 ppm [4]: 0%
- inhibition at 100 ppm (Zymoseptoria tritici [5]): 0%
- inhibition at 100 ppm (Parastagonospora nodorum [6]): 0%
- inhibition at 100 ppm (Phytophthora infestans [7]): 58%
- inhibition at 25 ppm (Zymoseptoria tritici [8]): 0%
- inhibition at 25 ppm (Plasmopara viticola [9]): 22%
- inhibition at 6.25 ppm (Zymoseptoria tritici [16]): 0%
- inhibition at 6.25 ppm (Plasmopara viticola [17]): 4%
- inhibition at 25 ppm [18]: 0%
- inhibition at 100 ppm (Plasmopara viticola [19]): 70%
- inhibition at 6.25 ppm (Parastagonospora nodorum [21]): 0%
- inhibition at 25 ppm (Parastagonospora nodorum [22]): 0%
- inhibition at 25 ppm (Phytophthora infestans [23]): 8%

Structure (SMILES): C=C1[C@@H](C)C[C@@H](OC)[C@]2(C)[C@@H](C=O)C(C=O)=CC[C@@H]12
- inhibition at 100 ppm [1]: 21%
- inhibition at 6.25 ppm (Phytophthora infestans [2]): 3%
- inhibition at 6.25 ppm [4]: 0%
- inhibition at 100 ppm (Zymoseptoria tritici [5]): 0%
- inhibition at 100 ppm (Parastagonospora nodorum [6]): 20%
- inhibition at 100 ppm (Phytophthora infestans [7]): 98%
- inhibition at 25 ppm (Zymoseptoria tritici [8]): 0%
- inhibition at 25 ppm (Plasmopara viticola [9]): 33%
- inhibition at 6.25 ppm (Zymoseptoria tritici [16]): 0%
- inhibition at 6.25 ppm (Plasmopara viticola [17]): 9%
- inhibition at 25 ppm [18]: 0%
- inhibition at 100 ppm (Plasmopara viticola [19]): 70%
- inhibition at 6.25 ppm (Parastagonospora nodorum [21]): 20%
- inhibition at 25 ppm (Parastagonospora nodorum [22]): 20%
- inhibition at 25 ppm (Phytophthora infestans [23]): 67%

Structure (SMILES): C=C1[C@@H]2C(=O)C=C3[C@@H](OC)O[C@@H](OC)[C@@H]3[C@@]2(C)[C@H](OC(=O)/C=C/c2ccccc2)C[C@@H]1C
- inhibition at 100 ppm [1]: 0%
- inhibition at 100 ppm (Zymoseptoria tritici [5]): 0%
- inhibition at 100 ppm (Parastagonospora nodorum [6]): 0%
- inhibition at 100 ppm (Phytophthora infestans [7]): 0%
- inhibition at 100 ppm (Plasmopara viticola [19]): 0%

Structure (SMILES): C=C1[C@@H](C)C[C@@H](O)[C@]2(C)[C@@H](C=O)C(C=O)=CC[C@@H]12
- inhibition at 100 ppm [1]: 0%
- inhibition at 6.25 ppm (Phytophthora infestans [2]): 19%
- inhibition at 6.25 ppm [4]: 0%
- inhibition at 100 ppm (Zymoseptoria tritici [5]): 0%
- inhibition at 100 ppm (Parastagonospora nodorum [6]): 60%
- inhibition at 100 ppm (Phytophthora infestans [7]): 28%
- inhibition at 25 ppm (Zymoseptoria tritici [8]): 0%
- inhibition at 25 ppm (Plasmopara viticola [9]): 4%
- inhibition at 6.25 ppm (Zymoseptoria tritici [16]): 0%
- inhibition at 6.25 ppm (Plasmopara viticola [17]): 7%
- inhibition at 25 ppm [18]: 0%
- inhibition at 100 ppm (Plasmopara viticola [19]): 24%
- inhibition at 6.25 ppm (Parastagonospora nodorum [21]): 0%
- inhibition at 25 ppm (Parastagonospora nodorum [22]): 0%
- inhibition at 25 ppm (Phytophthora infestans [23]): 36%

From ChEMBL document CHEMBL3046621, “Fungicidal sesquiterpene dialdehyde cinnamates from Pseudowintera axillaris” (2006)
